Measurements taken from ChEMBL document CHEMBL4627381, “Licochalcone A Selectively Resensitizes ABCG2-Overexpressing Multidrug-Resistant Cancer Cells to Chemotherapeutic Drugs” (J Nat Prod, 2020).
Calls of active or inactive are those of the source. The calls are words filed in the database; no cut-off is given here.

What was measured:
NCI-H460 = assay: Induction of pheophorbide A accumulation in human H460 cells at 20 uM incubated for 1 hr by FACScan flow cytometry; format: functional, cell-based
Method in brief: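 Cells held drug-free 7 days. 3 × 10^5 cells were suspended in IMDM with 5% FCS and loaded with pheophorbide A (ex 395/em 670 nm) for 1 h, with or without LCA (20 μM for single-concentration accumulation) or Ko143 3 μM as reference. Read immediately by flow cytometry. Efflux inhibition was run over a concentration range; mean ± SD of three experiments.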

[1] = biological target: T1, Broad substrate specificity ATP-binding cassette transporter ABCG2 (Homo sapiens, UniProt Q9UNQ0); assay: Reversal of ABCG2 (unknown origin)-mediated multidrug resistance in human S1-M1-80 cells assessed as fold-change in mitoxantrone IC50 at 3 uM after 72 hrs by MTT assay relative to mitoxantrone IC50; format: cell-based; details: s1-m1-80, 72 h
T1 sequence (Q9UNQ0 whole entry): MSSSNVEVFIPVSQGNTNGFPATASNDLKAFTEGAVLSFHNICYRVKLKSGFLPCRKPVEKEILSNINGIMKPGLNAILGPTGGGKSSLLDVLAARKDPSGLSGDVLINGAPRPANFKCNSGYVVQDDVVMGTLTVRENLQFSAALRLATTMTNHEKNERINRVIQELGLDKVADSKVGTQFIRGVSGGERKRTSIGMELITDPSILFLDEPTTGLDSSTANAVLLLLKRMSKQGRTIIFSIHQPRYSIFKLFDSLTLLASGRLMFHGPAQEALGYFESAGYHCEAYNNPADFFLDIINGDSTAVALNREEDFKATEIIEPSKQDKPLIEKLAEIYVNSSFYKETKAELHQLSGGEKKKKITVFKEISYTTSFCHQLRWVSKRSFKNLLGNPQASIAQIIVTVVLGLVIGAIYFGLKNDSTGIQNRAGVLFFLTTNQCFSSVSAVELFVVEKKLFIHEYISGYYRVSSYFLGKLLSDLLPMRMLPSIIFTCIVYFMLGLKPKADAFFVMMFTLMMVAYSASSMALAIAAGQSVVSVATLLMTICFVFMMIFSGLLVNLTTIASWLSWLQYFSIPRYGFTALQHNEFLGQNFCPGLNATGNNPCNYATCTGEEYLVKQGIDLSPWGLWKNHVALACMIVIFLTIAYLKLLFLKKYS
Method in brief: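 MTT readout in S1-M1-80 colon cancer cells (mitoxantrone-selected, held in 80 μM mitoxantrone, then drug-free 7 days before assay). Cells were seeded at 5000/well for 24 h, then given increasing mitoxantrone or topotecan with DMSO or non-toxic modulator for 72 h at 37 °C. IC50 came from fitted dose-response curves (at least three independent experiments). Fold-reversal = IC50 without modulator ÷ IC50 with modulator.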

**Q.** What does the source list for `C=CC(C)(C)c1cc(/C=C/C(=O)c2ccc(O)cc2)c(OC)cc1O` [LICOAGROCHACONE A]?
**A.** Activity (NCI-H460): inactive; fold change (FC) [1]: 48.1
